Screening results deposited in PubChem BioAssay by several laboratories.
TRPC4 act – activators of mouse TRPC4 channel; Q9QUQ5; HEK293 TRPC4beta/mu-opioid, Fluo4 calcium fluorescence; hits give high values; B-score at 10 µM; 0.49% of 310,000 active;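 active means B-score above 5 SD of library B-scores, and initial fluorescence ratio not above library mean plus 5 SD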;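 further: positive B-score marks a calcium rise read as TRPC4 activation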
Target sequence (Q9QUQ5 whole entry, looked up): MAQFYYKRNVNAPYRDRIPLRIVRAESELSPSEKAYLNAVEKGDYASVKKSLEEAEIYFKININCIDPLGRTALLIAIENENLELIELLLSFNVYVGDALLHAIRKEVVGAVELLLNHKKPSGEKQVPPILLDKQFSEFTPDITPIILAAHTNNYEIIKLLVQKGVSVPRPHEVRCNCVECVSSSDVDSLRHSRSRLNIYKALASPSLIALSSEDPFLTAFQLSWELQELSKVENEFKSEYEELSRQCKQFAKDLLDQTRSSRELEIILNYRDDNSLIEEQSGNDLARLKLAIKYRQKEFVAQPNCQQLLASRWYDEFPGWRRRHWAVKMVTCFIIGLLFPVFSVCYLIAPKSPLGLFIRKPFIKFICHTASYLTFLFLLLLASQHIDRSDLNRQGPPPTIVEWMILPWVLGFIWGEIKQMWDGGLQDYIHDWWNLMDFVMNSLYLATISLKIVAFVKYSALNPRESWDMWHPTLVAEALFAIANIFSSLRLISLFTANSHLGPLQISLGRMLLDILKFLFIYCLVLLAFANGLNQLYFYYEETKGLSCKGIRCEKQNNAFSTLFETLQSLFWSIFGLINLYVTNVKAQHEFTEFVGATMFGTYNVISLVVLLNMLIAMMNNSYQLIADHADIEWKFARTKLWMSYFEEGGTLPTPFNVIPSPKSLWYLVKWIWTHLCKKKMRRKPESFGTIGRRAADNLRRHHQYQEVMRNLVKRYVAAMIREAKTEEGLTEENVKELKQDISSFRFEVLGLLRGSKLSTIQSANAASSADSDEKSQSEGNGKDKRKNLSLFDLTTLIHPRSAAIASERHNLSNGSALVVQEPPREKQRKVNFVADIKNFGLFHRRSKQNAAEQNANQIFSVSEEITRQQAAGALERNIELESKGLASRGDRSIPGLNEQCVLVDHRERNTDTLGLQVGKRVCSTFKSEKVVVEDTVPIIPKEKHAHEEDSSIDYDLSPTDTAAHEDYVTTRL
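Material: TRPC4beta and mu-opioid receptor HEK293 stable cells | Incubation: 45 min room-temperature Fluo4 loading, 110 s read | Detection: Kinetic Fluo4 calcium fluorescence | Measure: Integrated baseline-normalised fluorescence ratio, converted to per-well B score | Benchmarks: Low control buffer alone, high control maximal DAMGO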
Platelet DG rel – platelet dense granule release activity | human platelet-rich plasma, SFLLRN dense granule ATP release, luminescence | inhibition, %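 (compounds screened at 7.5 µM in platelet-rich plasma)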 | 0.22% of 300,000 active | AID 1663;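 active means mean replicate score, as percent of positive control, at or above 50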
TRPC6 act – activates the mouse TRPC6 cation channel; AID 2550; B-score at 10 µM; 0.13% of 310,000 active; Q61143; HEK293-TRPC6 membrane potential dye fluorescence; hits give high values;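 active means B-score of the integrated fluorescence ratio above library mean plus 3 SD, and starting fluorescence ratio within library mean plus 5 SD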;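 further: higher score means more depolarization so channel activation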
TRPC4 PAM – allosteric potentiators of mouse TRPC4 channel | HEK293 TRPC4beta/mu-opioid, DAMGO EC20, Fluo-4 Ca2+ flux; hits give high values | B-score at 10 µM | 0.42% of 310,000 active | AID 2227;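 active means B-score of calcium response area above 5 SD of library B-scores, with initial fluorescence ratio within 5 SD of library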;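 further: B-score of integrated fluorescence ratio over time as area under calcium response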
TRPC6 inhibitor – inhibitors of mouse TRPC6 channel | Q61143 | HEK293-TRPC6, membrane potential dye, ACh-evoked depolarization; hits give low values | B-score at 10 µM | 1.1% of 310,000 active | AID 2553;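 active means B-score under library mean minus 3 SD, initial fluorescence not abnormally high, positive integrated signal ratio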;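 further: B-score derived from integrated fluorescence ratio over the kinetic read; more negative B-score means stronger inhibition of depolarization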
TRPC4 inh – TRPC4 (mouse) channel inhibition | Q9QUQ5 | HEK293 TRPC4beta/mu-opioid, DAMGO-evoked Fluo4 calcium flux; hits give low values | B-score at 10 µM | 0.39% of 300,000 active | AID 2247;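 active means B-score over 3 SD under the library average, no early fluorescence shift, positive overall ratio signal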
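Assay system: HEK293 cells with stable TRPC4beta plus mu-opioid receptor expression; Probe or stimulus: DAMGO in two steps, submaximal then maximal; Dosing: single-point compound dosing; Measured by: Fluo4 calcium-dye fluorescence, kinetic read; Read-out basis: B score from integrated Fluo4 fluorescence ratio.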
TRPC4 spec 2 – second check of whether TRPC6 inhibitors also affect mouse TRPC4; inhibition, % at 10 µM; HEK293 TRPC4/MOR, membrane potential dye fluorescence; channel activated by saturating DAMGO dose; AID 2776; shares compounds with TRPC6 inhibitor; 42% of 920 active;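 active means compounds whose fluorescence signal differed from control wells by over 3 SD, either direction, in both duplicate plates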
TRPC4 spec – tests whether TRPC6 inhibitors also affect mouse TRPC4; AID 2777; activity change, negative = inhibition, % at 10 µM; shares compounds with TRPC6 inhibitor; HEK293 TRPC4/mu-opioid, membrane potential fluorescence; 61% of 920 active;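 active means rise or fall in signal beyond 3 SD of buffer-only wells in both replicate plates, either sign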;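 further: integrated kinetic ratio of fluorescence range over baseline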
HEK293 MPD ctr 2-1 – second counter-screen for TRPC6 inhibitors: parental HEK293 cells | parental HEK293 membrane potential dye fluorescence; maximal acetylcholine challenge after compound addition | signal change vs control, % at 10 µM | shares compounds with TRPC6 inhibitor | 31% of 920 active;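 active means membrane potential signal moving either way by over 3 SD of the maximum-effect control, in both duplicate plates, meaning non-specific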
HEK293 MPD ctr-1 – checks TRPC6 inhibitor effects in parental HEK293 cells; shares compounds with TRPC6 inhibitor; parental HEK293 membrane potential dye fluorescence; membrane potential signal change, % at 10 µM; 60% of 920 active;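 active means membrane potential signal shifting up or down by more than 3 SD of buffer-only wells, on both duplicate plates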
HEK293 MPD ctr-2 – checks TRPC6 modulator effects in parental HEK293 cells. AID 488924. membrane potential signal change, % at 10 µM. membrane potential dye fluorescence. shares compounds with TRPC6 inhibitor. 51% of 2,400 active;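 active means membrane potential signal moves up or down beyond 5 SD from buffer-only wells, on both duplicate plates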
HEK293 MPD ctr 2-2 – second check of TRPC6 modulator effects in parental HEK293 cells | shares compounds with TRPC6 inhibitor | membrane potential dye fluorescence; after compound, maximal acetylcholine stimulation | inhibition, % at 10 µM | 14% of 2,400 active | AID 488926;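 active means membrane potential signal drops by more than 5 SD from the mean control signal, in both duplicate plates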;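 further: plate controls were acetylcholine ECmax control wells for no effect and buffer only wells for full effect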
TRPC4/MOR mod – mouse TRPC4 off-target activity of TRPC6 modulators. shares compounds with TRPC6 inhibitor. 69% of 2,400 active. HEK293 TRPC4/mu-opioid, membrane potential fluorescence. percent change from control (negative = decrease, positive = increase), % at 10 µM. AID 488927;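 active means membrane potential signal moved up or down beyond 5 SD of buffer control wells, in both duplicate plates, actives on both sides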;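 further: plate controls were assay buffer wells for no effect and DAMGO maximal-effect wells for full effect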
TRPC4/MOR inh 2 – second selectivity test of TRPC6 modulators against mouse TRPC4 | inhibition, % at 10 µM | 55% of 2,400 active | HEK293 TRPC4/mu-opioid, membrane potential dye fluorescence; stimulated with maximal-effect DAMGO | AID 488928 | shares compounds with TRPC6 inhibitor;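 active means drop in membrane potential signal beyond 5 SD of the control wells in both duplicate plates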;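 further: TRPC4 counter screen for TRPC6 hits run under conditions tuned for TRPC6 not TRPC4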
TRPC6 block conf – mouse TRPC6 inhibitor confirmation; shares compounds with TRPC6 inhibitor; HEK293-TRPC6, membrane potential dye, ACh-evoked depolarization; inhibition, % at 10 µM; 43% of 3,300 active; AID 488960;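 active means fluorescence ratio falls more than 5 SD below the full-stimulation control mean, in both duplicate runs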;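 further: integrated fluorescence ratio of peak minus minimum over baseline after agonist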
TRPC6 act confirm – confirmation of mouse TRPC6 activators; shares compounds with TRPC6 inhibitor; HEK293-TRPC6 membrane potential dye fluorescence, FDSS; activation, % at 10 µM; 11% of 2,800 active; AID 488961;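 active means ratio signal rise beyond 5 SD above unstimulated control wells' mean, seen in both duplicate runs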;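 further: plate controls were buffer EC0 wells for no effect and acetylcholine ECmax response for full effect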
Numbers without * were called inactive. A selection: hits, their analogues and other compounds. The true share with any hit is near 2.5%.

Results for Cc1nn(C)c(C)c1Nc1ccc(N2C(=O)C3CC=CCC3C2=O)cc1[N+](=O)[O-] (stereo unspecified) ?
TRPC4 act: inactive; Platelet DG rel: 6; TRPC6 act: inactive; TRPC4 PAM: inactive; TRPC6 inhibitor: inactive; TRPC4 inh: inactive

How did C[N+]1(CCOC(=O)C2(c3ccccc3)CCCC2)CCCCC1 do in these assays?
TRPC4 act: inactive; Platelet DG rel: 10; TRPC6 act: inactive; TRPC4 PAM: inactive; TRPC6 inhibitor: -11*; TRPC4 inh: inactive; TRPC4 spec 2: inactive; TRPC4 spec: inactive; HEK293 MPD ctr 2-1: -16%*; HEK293 MPD ctr-1: inactive; TRPC6 block conf: 78%*; TRPC6 act confirm: inactive

How did COC(=O)c1sc2nc(-c3ccccc3)nc(N3CCN(C)CC3)c2c1C do in these assays?
TRPC4 act: inactive; Platelet DG rel: -2; TRPC6 act: inactive; TRPC4 PAM: inactive; TRPC6 inhibitor: -5.4*; TRPC4 inh: inactive; HEK293 MPD ctr-2: -122%*; HEK293 MPD ctr 2-2: inactive; TRPC4/MOR mod: -29%*; TRPC4/MOR inh 2: inactive; TRPC6 block conf: inactive; TRPC6 act confirm: inactive

What do the screens show for `CCOc1ccc(-n2nc3c(Cl)nnc(C)c3c2C)cc1`?
TRPC4 act: inactive; Platelet DG rel: -6; TRPC6 act: inactive; TRPC4 PAM: inactive; TRPC6 inhibitor: -6.7*; TRPC4 inh: inactive; HEK293 MPD ctr-2: inactive; HEK293 MPD ctr 2-2: inactive; TRPC4/MOR mod: inactive; TRPC4/MOR inh 2: inactive; TRPC6 block conf: inactive; TRPC6 act confirm: inactive

What do the screens show for `CCN1C(=O)/C(=C/C=C2\C=CN(CC)c3ccccc32)SC1=S`?
TRPC4 act: inactive; Platelet DG rel: -4; TRPC6 act: inactive; TRPC4 PAM: inactive; TRPC6 inhibitor: -6.1*; TRPC4 inh: inactive; HEK293 MPD ctr-2: inactive; HEK293 MPD ctr 2-2: inactive; TRPC4/MOR mod: -27%*; TRPC4/MOR inh 2: 80%*; TRPC6 block conf: inactive; TRPC6 act confirm: inactive

Results for CCOc1ccc(C(C)=O)cc1COC(=O)CCc1cc(OC)c(OC)c(OC)c1 ?
TRPC4 act: inactive; Platelet DG rel: 6; TRPC6 act: inactive; TRPC4 PAM: inactive; TRPC6 inhibitor: inactive; TRPC4 inh: inactive

Results for CCN(CC)CCCNc1oc(-c2cccc(Cl)c2)nc1C#N ?
TRPC4 act: inactive; Platelet DG rel: 1; TRPC6 act: inactive; TRPC4 PAM: inactive; TRPC6 inhibitor: -6.1*; TRPC4 inh: inactive; HEK293 MPD ctr-2: inactive; HEK293 MPD ctr 2-2: inactive; TRPC4/MOR mod: inactive; TRPC4/MOR inh 2: 34%*; TRPC6 block conf: 54%*; TRPC6 act confirm: inactive

Results for Cc1ccc2nc(N(CCCN(C)C)C(=O)c3ccc(Br)s3)sc2c1 ?
TRPC4 act: inactive; Platelet DG rel: -15; TRPC6 act: inactive; TRPC4 PAM: inactive; TRPC6 inhibitor: inactive; TRPC4 inh: inactive

Results for CC1(C)CC(N=c2cc(-c3ccccc3)oc3ccc(Cl)cc23)CC(C)(C)N1 ?
TRPC4 act: inactive; Platelet DG rel: 9; TRPC6 act: inactive; TRPC4 PAM: inactive; TRPC6 inhibitor: -9.6*; TRPC4 inh: inactive; TRPC4 spec 2: 42%*; TRPC4 spec: -26%*; HEK293 MPD ctr 2-1: -39%*; HEK293 MPD ctr-1: -328%*; TRPC6 block conf: 69%*; TRPC6 act confirm: inactive

Results for COc1ccc(C(=O)Nc2cc([N+](=O)[O-])ccc2N2CCN(C)CC2)cc1 ?
TRPC4 act: inactive; Platelet DG rel: -6; TRPC6 act: inactive; TRPC4 PAM: inactive; TRPC6 inhibitor: -17*; TRPC4 inh: inactive; HEK293 MPD ctr-2: -386%*; HEK293 MPD ctr 2-2: 111%*; TRPC4/MOR mod: -60%*; TRPC4/MOR inh 2: 82%*; TRPC6 block conf: 86%*; TRPC6 act confirm: inactive

How did N#CC(C#N)=C/C=C(\Nc1ccc(Cl)cc1)c1ccc(Cl)cc1 do in these assays?
TRPC4 act: inactive; Platelet DG rel: 10; TRPC6 act: inactive; TRPC4 PAM: inactive; TRPC6 inhibitor: -5.2*; TRPC4 inh: inactive; HEK293 MPD ctr-2: inactive; HEK293 MPD ctr 2-2: inactive; TRPC4/MOR mod: inactive; TRPC4/MOR inh 2: 38%*; TRPC6 block conf: inactive; TRPC6 act confirm: inactive

How did COc1ccc(S(=O)(=O)N2CCC3(CC2)CC(=O)c2ccccc2O3)cc1 do in these assays?
TRPC4 act: inactive; Platelet DG rel: 8; TRPC6 act: inactive; TRPC4 PAM: inactive; TRPC6 inhibitor: inactive; TRPC4 inh: inactive

How did CC(C)CCNC(=O)CCc1nnc2n(CCCOC(C)C)c(=O)c3ccccc3n12 do in these assays?
TRPC4 act: inactive; Platelet DG rel: -2; TRPC6 act: inactive; TRPC4 PAM: inactive; TRPC6 inhibitor: inactive; TRPC4 inh: inactive
